In ChEMBL document CHEMBL1687761:

Tests used:
[1] = test system: Metallo-beta-lactamase (Escherichia coli), Q5U7L7 [W87F]; assay: (§1) Activity of beta-lactamase VIM-2 W87F mutant expressed in Escherichia coli XL1-Blue isolated from […] grown culture
Escherichia coli [2] = assay: Activity of Escherichia coli XL1-Blue VIM-2 A64W mutant beta-lactamase by spectrophotometer
In short: (§2)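 Mutant enzyme expressed in E. coli BL21(DE3) in autoinducing ZYP-5052 medium. Purified by anion exchange at pH 7.2, then high-resolution anion exchange at pH 9.2, plus gel filtration in 50 mM HEPES-50 μM ZnSO4 pH 7.5 where needed. Identity confirmed by tryptic peptide mass fingerprint. Steady-state kinetics on β-lactam substrates were run under the conditions used for wild-type VIM-2.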

Escherichia coli [3] = assay: Activity of Escherichia coli XL1-Blue wild-type IMP-1 beta-lactamase by spectrophotometer
[4] = molecular target: Metallo-beta-lactamase (Escherichia coli) (UniProt Q5U7L7); assay: Activity of beta-lactamase VIM-2 in Escherichia coli XL1-Blue isolated from 1.2 hrs grown culture
In short: (§3)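 Imipenem-hydrolyzing activity in crude cell extracts of E. coli XL-1 carrying pLBII-VIM-2 or pLBII-VIM-2-W87F. Read spectrophotometrically with 150 μM imipenem in 10 mM HEPES (pH 7.5) plus 50 μM ZnSO4. Activity normalized to culture density (A600). Means of three independent measurements.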

[5] = test system: Metallo-beta-lactamase (Escherichia coli), Q5U7L7 [W87F]; assay: Activity of beta-lactamase VIM-2 W87F mutant expressed in Escherichia coli XL1-Blue isolated from 3.3 hrs grown culture
In short: (§4)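 E. coli XL-1 carrying pLBII-VIM-2 (wild-type or W87F) was grown and sampled at the stated times, with cell density read as A600. Imipenem hydrolysis in crude cell extracts was read spectrophotometrically in 10 mM HEPES pH 7.5 with 50 μM ZnSO4 and 150 μM imipenem. Activity was normalized to cell density. Values are means of three independent measurements.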

[6] = test system: Metallo-beta-lactamase (Escherichia coli), Q5U7L7 [W87F]; assay: Activity of beta-lactamase VIM-2 W87F mutant expressed in Escherichia coli XL1-Blue isolated from 0.5 hrs grown culture; in short: as §4
[7] = test system: Metallo-beta-lactamase (Escherichia coli), Q5U7L7 [W87F]; assay: as §1; remark: listed apart in the source
[8] = molecular target: Metallo-beta-lactamase (Escherichia coli) (UniProt Q5U7L7); assay: Activity of beta-lactamase VIM-2 in Escherichia coli XL1-Blue isolated from 4.3 hrs grown culture; in short: as §3
[9] = molecular target: Metallo-beta-lactamase (Escherichia coli) (UniProt Q5U7L7); assay: (§5) Activity of beta-lactamase VIM-2 in Escherichia coli XL1-Blue isolated from […] grown culture
Escherichia coli [10] = assay: Ratio of Kcat to Km for Escherichia coli XL1-Blue wild-type IMP-1 beta-lactamase by spectrophotometer
[11] = molecular target: Metallo-beta-lactamase (Escherichia coli) (UniProt Q5U7L7); assay: as §5; remark: listed apart in the source
Escherichia coli [12] = assay: Ratio of Kcat to Km for Escherichia coli XL1-Blue IMP-1 W64A mutant beta-lactamase by spectrophotometer
[13] = test system: Metallo-beta-lactamase (Escherichia coli), Q5U7L7 [W87F]; assay: as §1; remark: listed apart in the source
[14] = test system: Metallo-beta-lactamase (Escherichia coli), Q5U7L7 [W87F]; assay: Activity of beta-lactamase VIM-2 W87F mutant expressed in Escherichia coli XL1-Blue isolated from 3.8 hrs grown culture; in short: as §4
[15] = molecular target: Metallo-beta-lactamase (Escherichia coli) (UniProt Q5U7L7); assay: Activity of beta-lactamase VIM-2 in Escherichia coli XL1-Blue isolated from 6 hrs grown culture; in short: as §4
[16] = molecular target: Metallo-beta-lactamase (Escherichia coli) (UniProt Q5U7L7); assay: as §5; remark: listed apart in the source
[17] = test system: Metallo-beta-lactamase (Escherichia coli), Q5U7L7 [W87F]; assay: Activity of beta-lactamase VIM-2 W87F mutant expressed in Escherichia coli XL1-Blue isolated from 5.0 hrs grown culture; in short: as §4
Escherichia coli [18] = assay: Ratio of Kcat to Km for Escherichia coli XL1-Blue VIM-2 A64W mutant beta-lactamase by spectrophotometer; in short: as §2
[19] = molecular target: Metallo-beta-lactamase (Escherichia coli) (UniProt Q5U7L7); assay: Activity of beta-lactamase VIM-2 in Escherichia coli XL1-Blue isolated from 3.8 hrs grown culture; in short: as §4
Escherichia coli [20] = assay: Activity of Escherichia coli XL1-Blue IMP-1 W64A mutant beta-lactamase by spectrophotometer
[21] = molecular target: Metallo-beta-lactamase (Escherichia coli) (UniProt Q5U7L7); assay: Activity of beta-lactamase VIM-2 in Escherichia coli XL1-Blue isolated from 0.5 hrs grown culture; in short: as §4
[22] = molecular target: Metallo-beta-lactamase (Escherichia coli) (UniProt Q5U7L7); assay: Activity of beta-lactamase VIM-2 in Escherichia coli XL1-Blue isolated from 3.3 hrs grown culture; in short: as §4
[23] = test system: Metallo-beta-lactamase (Escherichia coli), Q5U7L7 [W87F]; assay: Activity of beta-lactamase VIM-2 W87F mutant expressed in Escherichia coli XL1-Blue isolated from 6.0 hrs grown culture; in short: as §4
[24] = test system: Metallo-beta-lactamase (Escherichia coli), Q5U7L7 [W87F]; assay: Activity of beta-lactamase VIM-2 W87F mutant expressed in Escherichia coli XL1-Blue isolated from 4.3 hrs grown culture; in short: as §3
[25] = test system: Metallo-beta-lactamase (Escherichia coli), Q5U7L7 [W87F]; assay: Activity of beta-lactamase VIM-2 W87F mutant expressed in Escherichia coli XL1-Blue isolated from 1.2 hrs grown culture; in short: as §3
[26] = molecular target: Metallo-beta-lactamase (Escherichia coli) (UniProt Q5U7L7); assay: Activity of beta-lactamase VIM-2 in Escherichia coli XL1-Blue isolated from 5 hrs grown culture; in short: as §4
[27] = test system: CO/N=C(\C(=O)N[C@@H]1C(=O)N2C(C(=O)[O-])=C(C[N+]3(C)CCCC3)CS[C@H]12)c1csc(N)n1; assay: (§6) Ratio of Kcat to Km for Escherichia coli BL21(DE3) VIM-2 W87F mutant beta-lactamase by spectrophotometer
[28] = test system: C[C@@H](O)[C@H]1C(=O)N2C(C(=O)O)=C(SCCNC=N)C[C@H]12; assay: as §6
[29] = test system: CO/N=C(\C(=O)N[C@@H]1C(=O)N2C(C(=O)[O-])=C(C[N+]3(C)CCCC3)CS[C@H]12)c1csc(N)n1; assay: (§7) Activity of Escherichia coli BL21(DE3) VIM-2 W87F mutant beta-lactamase by spectrophotometer
[30] = test system: C[C@@H](O)[C@H]1C(=O)N2C(C(=O)O)=C(SCCNC=N)C[C@H]12; assay: as §7

Compound: C[C@@H](O)[C@H]1C(=O)N2C(C(=O)O)=C(SCCNC=N)C[C@H]12
- Activity [1]: < 2.7 nmol/mL/min
- Km (Escherichia coli [2]): 21 µM
- kcat (Escherichia coli [2]): 60 s⁻¹
- Km (Escherichia coli [3]): 25 µM
- kcat (Escherichia coli [3]): 68 s⁻¹
- Activity [4]: < 2.7 nmol/mL/min
- Activity [5]: < 2.7 nmol/mL/min
- Activity [6]: < 2.7 nmol/mL/min
- Activity [7]: < 2.7 nmol/mL/min
- Activity [8]: 270 nmol/mL/min
- Activity [9]: 110 nmol/mL/min
- kcat/Km (Escherichia coli [10]): 2.7e+06 M⁻¹ s⁻¹
- Activity [11]: 30 nmol/mL/min
- kcat/Km (Escherichia coli [12]): 550000 M⁻¹ s⁻¹
- Activity [13]: < 2.7 nmol/mL/min
- Activity [14]: 4.7 nmol/mL/min
- Activity [15]: 380 nmol/mL/min
- Activity [16]: 39 nmol/mL/min
- Activity [17]: 7.9 nmol/mL/min
- kcat/Km (Escherichia coli [18]): 2.9e+06 M⁻¹ s⁻¹
- Activity [19]: 240 nmol/mL/min
- Km (Escherichia coli [20]): 120 µM
- kcat (Escherichia coli [20]): 67 s⁻¹
- Activity [21]: < 2.7 nmol/mL/min
- Activity [22]: 170 nmol/mL/min
- Activity [23]: 9.5 nmol/mL/min
- Activity [24]: 4.7 nmol/mL/min
- Activity [25]: < 2.7 nmol/mL/min
- Activity [26]: 330 nmol/mL/min

Compound: CC(C)(O/N=C(\C(=O)N[C@@H]1C(=O)N2C(C(=O)[O-])=C(C[n+]3ccccc3)CS[C@H]12)c1csc(N)n1)C(=O)O
- Km (Escherichia coli [2]): 40 µM
- kcat (Escherichia coli [2]): 0.7 s⁻¹
- Km (Escherichia coli [3]): 44 µM
- kcat (Escherichia coli [3]): 8 s⁻¹
- kcat/Km (Escherichia coli [10]): 180000 M⁻¹ s⁻¹
- kcat/Km (Escherichia coli [18]): 18000 M⁻¹ s⁻¹

Compound: Metallo-beta-lactamase (Escherichia coli) (from UniProt Q5U7L7) W87F
- kcat/Km [27]: 48000 M⁻¹ s⁻¹
- kcat/Km [28]: 3.7e+06 M⁻¹ s⁻¹
- Km [29]: > 450 µM
- kcat [29]: > 20 s⁻¹
- Km [30]: 6 µM
- kcat [30]: 22 s⁻¹
